From ChEMBL document CHEMBL1141844, “Geranins A and B, new antiprotozoal A-type proanthocyanidins from Geranium niveum” (J Nat Prod, 1999)
≈ marks a conversion by molar mass, not a printed value. Calls of active or inactive are those of the source. The calls are words filed in the database; no cut-off is given here.

Legend:
A549 = assay: Cytotoxicity against human A549 cells after 7 days by MTT method; type: functional, cell-based
How it was run: (§1)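 Run at the Purdue Cell Culture Laboratory as a seven-day MTT assay on human solid tumour lines, with adriamycin as the positive control.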

Entamoeba histolytica = assay: Antiprotozoal activity against axenically grown trophozoites of Entamoeba histolytica HM1-IMSS after 48 hrs by MTT method; type: functional, organism-based
How it was run: (§2)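 Log-phase trophozoites from axenic culture: E. histolytica in TYI-S-33 with 10% bovine serum (inoculum 6 × 10³/mL), G. lamblia in modified TYI-S-33 with 10% calf serum (inoculum 5 × 10⁴/mL). Test material in DMSO/medium at 2.5–200 µg/mL, 48 h, 37 °C. Counted by haemocytometer, then MTT (0.075% final) plus PMS, 45 min, A570. Inhibition converted to probits and regressed on log concentration to give IC50. Duplicates, repeated at least three times.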

Giardia intestinalis = assay: Antiprotozoal activity against axenically grown trophozoites of Giardia lamblia IMSS:0989:1 after 48 hrs by MTT method; type: functional, organism-based; settings: Giardia duodenalis; how it was run: as §2
MCF7 = assay: Cytotoxicity against human MCF7 cells after 7 days by MTT method; type: functional, cell-based; how it was run: as §1
HT-29 = assay: Cytotoxicity against human HT-29 cells after 7 days by MTT method; type: functional, cell-based; how it was run: as §1

| SMILES | Activity (A549) | IC50 (Entamoeba histolytica) [µg/mL] | IC50 (Giardia intestinalis) [µg/mL] | Activity (MCF7) | Activity (HT-29) |
| --- | --- | --- | --- | --- | --- |
| CC1(C)CC[C@]2(C(=O)O)CC[C@]3(C)C(=CC[C@@H]4[C@@]5(C)CC[C@H](C(=O)/C=C/c6ccc(O)c(O)c6)C(C)(C)[C@@H]5CC[C@]43C)[C@@H]2C1 | inactive | 22.6 (≈ 37.5 µM) | 31.2 (≈ 51.8 µM) | inactive | inactive |
| COC(=O)c1cc(O)c(O)c(O)c1 [GALLIC ACID METHYL ESTER] | inactive | 144 (≈ 780 µM) | 49.2 (≈ 267 µM) | inactive | inactive |
| Oc1ccc([C@H]2Oc3c(c(O)cc4c3[C@H]3c5c(O)cc(O)cc5O[C@@](c5ccc(O)cc5)(O4)[C@@H]3O)C[C@@H]2O)cc1 [GERANIN A] | inactive | 185 (≈ 339 µM) | 2.4 (≈ 4.41 µM) | inactive | inactive |
| Oc1ccc([C@H]2Oc3c(c(O)cc4c3[C@H]3c5c(O)cc(O)cc5O[C@@](c5ccc(O)c(O)c5)(O4)[C@@H]3O)C[C@@H]2O)cc1 [GERANIN B] | inactive | 13.6 (≈ 24.3 µM) | 6 (≈ 10.7 µM) | inactive | inactive |
| O=c1c(O[C@@H]2O[C@H](CO)[C@H](O)[C@H](O)[C@H]2O)c(-c2ccc(O)c(O)c2)oc2cc(O)cc(O)c12 [HYPEROSIDE] | inactive | 109 (≈ 235 µM) | 85.1 (≈ 183 µM) | inactive | inactive |
| Cc1ncc([N+](=O)[O-])n1CCO [METRONIDAZOLE] | inactive | 0.04 (≈ 0.234 µM) |  | inactive | inactive |
